Measurements as given in ChEMBL document CHEMBL4325893, “Synthesis and antibacterial profiles of targeted triclosan derivatives” (2019).

Tests used:
[1] = system: Staphylococcus haemolyticus; experiment: Antibacterial activity against Staphylococcus haemolyticus OCC 2223 after 18 hrs; assay type: functional; details: OCC 2223, 18 h
In short: (§1)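 Broth microdilution in Nutrient Broth No. 2. Ethanol stocks were diluted in broth to 0.01–128 µg/ml for triclosan and 0.25–256 µg/ml for glycosides. Overnight 37°C NB2 cultures were diluted 1 in 10^4 in saline and added to the wells. Plates were incubated at 37°C with OD read every 15 min after agitation. MIC was the lowest concentration giving no OD increase at 18 h.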

[2] = system: Escherichia coli; experiment: Antibacterial activity against Escherichia coli OCC 122 after 18 hrs; assay type: functional; details: OCC 122, 18 h
In short: (§2)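 Broth microdilution in Nutrient Broth No. 2; stocks in ethanol diluted to 0.01–128 µg/ml (triclosan) or 0.25–256 µg/ml (glycosides). Overnight 37 °C NB2 cultures diluted 1 in 10^4 in saline and added to the dilutions. Incubation at 37 °C with agitation, OD read every 15 min; MIC is the lowest concentration preventing any OD rise after 18 h.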

[3] = system: Salmonella enteritidis; experiment: Antibacterial activity against Salmonella enterica subspecies enterica serotype Enteritidis 13076 after 18 hrs; assay type: functional, Salmonella enterica subsp. enterica serovar Enteritidis; details: Salmonella enterica, 13076, 18 h; in short: as §2
[4] = system: Streptococcus viridans; experiment: Antibacterial activity against Streptococcus viridans OCC 234 after 18 hrs; assay type: functional; details: OCC 234, 18 h; in short: as §1
[5] = system: Staphylococcus saprophyticus; experiment: Antibacterial activity against Staphylococcus saprophyticus ATCC 15305 after 18 hrs; assay type: functional; details: ATCC 15305, 18 h; in short: as §1
[6] = system: Staphylococcus aureus; experiment: Antibacterial activity against Staphylococcus aureus OCC 104 after 18 hrs; assay type: functional; details: OCC 104, 18 h; in short: as §2
[7] = system: Escherichia coli; experiment: Antibacterial activity against Escherichia coli ATCC 10536 after 18 hrs; assay type: functional; details: ATCC 10536, 18 h; in short: as §2
[8] = Antibacterial activity against Salmonella enterica subspecies enterica serotype Poona NCTC 4840 after 18 hrs; assay type: functional, Salmonella enterica subsp. enterica serovar Poona; details: NCTC 4840, 18 h; in short: as §2
[9] = system: Escherichia coli; experiment: Antibacterial activity against Escherichia coli ATCC 35218 after 18 hrs; assay type: functional; details: ATCC 35218, 18 h; in short: as §2
[10] = Antibacterial activity against Enterobacter cloacae ATCC 13047 after 18 hrs; assay type: functional, Enterobacter cloacae subsp. cloacae; details: ATCC 13047, 18 h; in short: as §2
[11] = system: Klebsiella aerogenes; experiment: Antibacterial activity against Klebsiella aerogenes NCTC 8167 after 18 hrs; assay type: functional; details: NCTC 8167, 18 h; in short: as §2
[12] = system: Staphylococcus epidermidis; experiment: Antibacterial activity against Staphylococcus epidermidis ATCC 14990 after 18 hrs; assay type: functional; details: ATCC 14990, 18 h; in short: as §2
[13] = system: Aeromonas hydrophila; experiment: Antibacterial activity against Aeromonas hydrophila OCC 778 after 18 hrs; assay type: functional; details: OCC 778, 18 h; in short: as §2
[14] = system: Pseudomonas aeruginosa; experiment: Antibacterial activity against Pseudomonas aeruginosa ATCC 27853 after 18 hrs; assay type: functional; details: ATCC 27853, 18 h; in short: as §2
[15] = Antibacterial activity against Salmonella enterica subspecies enterica serotype Pullorum OCC 273 after 18 hrs; assay type: functional, Salmonella enterica subsp. enterica serovar Pullorum; details: OCC 273, 18 h; in short: as §2
[16] = system: Streptococcus pneumoniae; experiment: Antibacterial activity against Streptococcus pneumoniae 6305 after 18 hrs; assay type: functional; details: Streptococcus pneumoniae, 6305, 18 h; in short: as §1
[17] = system: Citrobacter freundii; experiment: Antibacterial activity against Citrobacter freundii OCC 851 after 18 hrs; assay type: functional; details: OCC 851, 18 h; in short: as §2
[18] = system: Serratia marcescens; experiment: Antibacterial activity against Serratia marcescens OCC 217 after 18 hrs; assay type: functional; details: OCC 217, 18 h; in short: as §2
[19] = system: Streptococcus pneumoniae; experiment: Antibacterial activity against Streptococcus pneumoniae ATCC 49619 after 18 hrs; assay type: functional; details: ATCC 49619, 18 h; in short: as §1
[20] = system: Bacillus subtilis; experiment: Antibacterial activity against Bacillus subtilis NCTC 10073 after 18 hrs; assay type: functional; details: NCTC 10073, 18 h; in short: as §2
[21] = system: Escherichia coli; experiment: Antibacterial activity against Escherichia coli NCTC 13216 after 18 hrs; assay type: functional; details: NCTC 13216, 18 h; in short: as §2
[22] = system: Salmonella enterica subsp. enterica serovar Abony; experiment: Antibacterial activity against Salmonella enterica subspecies enterica serotype Abony NCTC 6017 after 18 hrs; assay type: functional; details: NCTC 6017, 18 h; in short: as §2
[23] = system: Staphylococcus aureus; experiment: Antibacterial activity against Staphylococcus aureus ATCC 6538 after 18 hrs; assay type: functional; details: ATCC 6538, 18 h; in short: as §2
[24] = system: Bacillus cereus; experiment: Antibacterial activity against Bacillus cereus ATCC 14579 after 18 hrs; assay type: functional; details: ATCC 14579, 18 h; in short: as §2
[25] = system: Staphylococcus epidermidis; experiment: Antibacterial activity against Staphylococcus epidermidis ATCC 12228 after 18 hrs; assay type: functional; details: ATCC 12228, 18 h; in short: as §2
[26] = system: Staphylococcus aureus; experiment: Antibacterial activity against Staphylococcus aureus ATCC 9144 after 18 hrs; assay type: functional; details: ATCC 9144, 18 h; in short: as §2
[27] = system: Hafnia alvei; experiment: Antibacterial activity against Hafnia alvei 13337 after 18 hrs; assay type: functional; details: Hafnia alvei, 13337, 18 h; in short: as §2
[28] = Antibacterial activity against Salmonella enterica subspecies enterica serotype Indiana OCC 597 after 18 hrs; assay type: functional, Salmonella enterica subsp. enterica serovar Indiana; details: OCC 597, 18 h; in short: as §2
[29] = system: Klebsiella pneumoniae; experiment: Antibacterial activity against Klebsiella pneumoniae ATCC 13883 after 18 hrs; assay type: functional; details: ATCC 13883, 18 h; in short: as §2
[30] = system: Staphylococcus aureus; experiment: Antibacterial activity against Staphylococcus aureus NCTC 13758 after 18 hrs; assay type: functional; details: NCTC 13758, 18 h; in short: as §2
[31] = system: Proteus mirabilis; experiment: Antibacterial activity against Proteus mirabilis ATCC 12453 after 18 hrs; assay type: functional; details: ATCC 12453, 18 h; in short: as §2
[32] = Antibacterial activity against Salmonella enterica subspecies enterica serotype Infantis OCC 2133 after 18 hrs; assay type: functional, Salmonella enterica subsp. enterica serovar Infantis; details: OCC 2133, 18 h; in short: as §2
[33] = Antibacterial activity against Salmonella enterica subspecies enterica serotype Nottingham NCTC 7832 after 18 hrs; assay type: functional, Salmonella enterica subsp. enterica serovar Nottingham; details: NCTC 7832, 18 h; in short: as §2
[34] = system: Citrobacter freundii; experiment: Antibacterial activity against Citrobacter freundii 8090 after 18 hrs; assay type: functional; details: Citrobacter freundii, 8090, 18 h; in short: as §2
[35] = Antibacterial activity against Salmonella enterica subspecies enterica serotype Arizonae OCC 706 after 18 hrs; assay type: functional, Salmonella enterica subsp. enterica serovar Arizonae; details: OCC 706, 18 h; in short: as §2
[36] = system: Enterococcus faecalis; experiment: Antibacterial activity against Enterococcus faecalis ATCC 29212 after 18 hrs; assay type: functional; details: ATCC 29212, 18 h; in short: as §2
[37] = system: Escherichia coli; experiment: Antibacterial activity against Escherichia coli 700728 after 18 hrs; assay type: functional; details: Escherichia coli, 700728, 18 h; in short: as §2
[38] = system: Escherichia coli; experiment: Antibacterial activity against Escherichia coli ATCC 11775 after 18 hrs; assay type: functional; in short: as §2
[39] = system: Staphylococcus aureus; experiment: Antibacterial activity against Staphylococcus aureus ATCC 29213 after 18 hrs; assay type: functional; details: ATCC 29213, 18 h; in short: as §2
[40] = system: Enterococcus faecalis; experiment: Antibacterial activity against Enterococcus faecalis ATCC 33186 after 18 hrs; assay type: functional; details: ATCC 33186, 18 h; in short: as §2
[41] = system: Cronobacter sakazakii; experiment: Antibacterial activity against Cronobacter sakazakii 29544 after 18 hrs; assay type: functional; details: Cronobacter sakazakii, 29544, 18 h; in short: as §2
[42] = system: Escherichia hermannii; experiment: Antibacterial activity against Escherichia hermannii 33650 after 18 hrs; assay type: functional; details: Atlantibacter hermannii, 33650, 18 h; in short: as §2
[43] = system: Klebsiella aerogenes; experiment: Antibacterial activity against Enterobacter aerogenes ATCC 13048 after 18 hrs; assay type: functional; details: ATCC 13048, 18 h; in short: as §2
[44] = system: Klebsiella pneumoniae; experiment: Antibacterial activity against Klebsiella pneumoniae ATCC 10031 after 18 hrs; assay type: functional; details: ATCC 10031, 18 h; in short: as §2
[45] = system: Proteus vulgaris; experiment: Antibacterial activity against Proteus vulgaris OCC 195 after 18 hrs; assay type: functional; details: OCC 195, 18 h; in short: as §2
[46] = system: Enterococcus faecium; experiment: Antibacterial activity against Enterococcus faecium ATCC 19434 after 18 hrs; assay type: functional; details: ATCC 19434, 18 h; in short: as §2
[47] = system: Salmonella typhimurium; experiment: Antibacterial activity against Salmonella enterica subspecies enterica serotype typhimurium ATCC 14028 after 18 hrs; assay type: functional, Salmonella enterica subsp. enterica serovar Typhimurium; details: ATCC 14028, 18 h; in short: as §2
[48] = Antibacterial activity against Salmonella enterica subspecies enterica serotype Dublin OCC 627 after 18 hrs; assay type: functional, Salmonella enterica subsp. enterica serovar Dublin; details: OCC 627, 18 h; in short: as §2
[49] = system: Streptococcus pyogenes; experiment: Antibacterial activity against Streptococcus pyogenes ATCC 19615 after 18 hrs; assay type: functional; details: ATCC 19615, 18 h; in short: as §1
[50] = system: Staphylococcus aureus; experiment: Antibacterial activity against Staphylococcus aureus ATCC 6538P after 18 hrs; assay type: functional; in short: as §2
[51] = system: Escherichia coli; experiment: Antibacterial activity against Escherichia coli ATCC 8739 after 18 hrs; assay type: functional; details: ATCC 8739, 18 h; in short: as §2
[52] = system: Escherichia coli; experiment: Antibacterial activity against Escherichia coli ATCC 25922 after 18 hrs; assay type: functional; details: ATCC 25922, 18 h; in short: as §2
[53] = system: Staphylococcus aureus; experiment: Antibacterial activity against Staphylococcus aureus OCC 106 after 18 hrs; assay type: functional; details: OCC 106, 18 h; in short: as §2
[54] = system: Staphylococcus epidermidis; experiment: Antibacterial activity against Staphylococcus epidermidis 155 after 18 hrs; assay type: functional; details: Staphylococcus epidermidis, 155, 18 h; in short: as §2
[55] = system: Streptococcus agalactiae; experiment: Antibacterial activity against Streptococcus agalactiae OCC 182 after 18 hrs; assay type: functional; details: OCC 182, 18 h; in short: as §1
[56] = Antibacterial activity against Salmonella enterica subspecies enterica serotype Virchow NCTC 5742 after 18 hrs; assay type: functional, Salmonella enterica subsp. enterica serovar Virchow; details: NCTC 5742, 18 h; in short: as §2
[57] = system: Staphylococcus aureus; experiment: Antibacterial activity against Staphylococcus aureus ATCC 25923 after 18 hrs; assay type: functional; details: ATCC 25923, 18 h; in short: as §2

Measured: MIC

OC[C@H]1O[C@H](Oc2cc(Cl)ccc2Oc2ccc(Cl)cc2Cl)[C@H](O)[C@@H](O)[C@@H]1O
8 µg/mL: [41] | [43]
32 µg/mL: [16] | [19] | [20] | [49]
1 µg/mL: [1] | [6] | [10] | [12] | [23] | [25] | [26] | [27] | [29] | [30] | [39] | [42] | [44] | [50] | [53] | [54] | [57]
2 µg/mL: [11] | [31]
128 µg/mL: [4] | [24] | [36] | [40] | [55]
256 µg/mL: [13] | [46]
> 256 µg/mL: [14] | [18]
4 µg/mL: [5] | [17] | [34] | [45]
2 to 8 µg/mL: all other assays above
